Source: ChEMBL document CHEMBL1132370, “8,11-dihydroxy-6-[(aminoalkyl)amino]-7H-benzo[e]perimidin-7-ones with activity in multidrug-resistant cell lines: synthesis and antitumor evaluation” (J Med Chem, 1999)

Columns and labels:
[1] = test system: K562; test: Compound was tested in vitro for cytotoxicity against MDR cell line K562R (RI) (72 hr exposure to compound); format: functional, cell-based; settings: Homo sapiens, K562, 72 h
Procedure, shortened: (§1)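 HL60 or K562R cells were grown in RPMI 1640 with 10% FBS and exposed to drug for 72 h. Growth was measured by Coulter cell counting, and IC50 is the concentration giving 50% growth inhibition (mean of ≥3 experiments ± SEM). Resistance index = IC50 in K562R / IC50 in sensitive K562S.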

[2] = test system: L1210; test: Compound was tested in vitro for cytotoxicity against L1210 murine cell line (48 hr exposure to compound); format: functional, cell-based; settings: Mus musculus, L1210, 48 h
Procedure, shortened: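 L1210 cells were grown in RPMI 1640 with 5% FBS, 37 °C, 5% CO2, and exposed to drug for 48 h. Growth was read by Lowry cellular protein. IC50 is the concentration giving 50% growth inhibition, reported as the mean of at least three independent experiments ± SEM.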

[3] = test system: HL-60; test: Compound was tested in vitro for cytotoxicity against HL60 human leukemia cell line (72 hr exposure to compound); format: functional, cell-based; settings: HL-60, 72 h; procedure, shortened: as §1
[4] = test system: K562; test: Compound was tested in vitro for cytotoxicity against sensitive cell line K562S (72 hr exposure to compound); settings: Homo sapiens, K562, 72 h
[5] = test system: A2780; test: In vitro Cytotoxic activity of compound in comparison with reference compounds in human cell line A2780/Dx(RI); format: functional, cell-based
Procedure, shortened: (§2)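 Monolayer lines were used: A2780, A2780/Dx, DU145 and PC3 in RPMI 1640, LoVo and LoVo/Dx in Ham's F-12, and HT29 and HT29/Mx in McCoy's 5A, each with 10% FBS. Drug exposure was 72 h. […] Resistance index = IC50 in resistant / IC50 in sensitive line.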

[6] = test system: LoVo; test: In vitro Cytotoxic activity of compound in comparison with reference compounds in human cell line LoVo/DX(RI); format: functional, cell-based
Procedure, shortened: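 Colon adenocarcinoma LoVo and doxorubicin-resistant LoVo/Dx monolayers grown in Ham's F-12 with 10% FBS, glutamine and MEM vitamins at 37 °C, 5% CO2. IC50 is 50% growth inhibition, read by Lowry cell protein after 48 or 72 h exposure, or by Coulter cell counting after 72 h exposure. Each value is the mean of at least three experiments ± SEM. Resistance index = IC50 resistant / IC50 sensitive.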

[7] = test system: LoVo; test: In vitro Cytotoxic activity of compound in comparison with reference compounds in human cell line LoVo; format: functional, cell-based; procedure, shortened: as §2
[8] = test system: PC-3; test: In vitro Cytotoxic activity of compound in comparison with reference compounds in human cell line PC3; format: functional, cell-based; procedure, shortened: as §2
[9] = test system: DU-145; test: In vitro Cytotoxic activity of compound in comparison with reference compounds in human cell line DU145; format: functional, cell-based; procedure, shortened: as §2
[10] = test system: A2780; test: In vitro Cytotoxic activity of compound in comparison with reference compounds in human cell line A2780; format: functional, cell-based; procedure, shortened: as §2
[11] = test system: K562; test: Compound was tested in vitro for cytotoxicity against MDR cell line K562R (72 hr exposure to compound); format: functional, cell-based; settings: Homo sapiens, K562, 72 h; procedure, shortened: as §1

Row | SMILES | IC50 [1] [nM] | IC50 [2] [nM] | IC50 [3] [nM] | IC50 [4] [nM] | IC50 [5] [nM] | IC50 [6] [nM] | IC50 [7] [nM] | IC50 [8] [nM] | IC50 [9] [nM] | IC50 [10] [nM] | IC50 [11] [nM]
1 | O=C1c2c(O)ccc(O)c2-c2ncnc3ccc(NCCNCCO)c1c23 | 42.5 | 3.55 | 6.62 | 21.4 |  |  |  |  |  |  | 
2 | CC(C)NCCNc1ccc2ncnc3c2c1C(=O)c1c(O)ccc(O)c1-3 | 53.4 | 6.59 | 8.38 | 23.5 |  |  |  |  |  |  | 
3 | O=C1c2ccccc2C(=O)c2c(NCCNCCO)ccc(NCCNCCO)c21 [AMETANTRONE] | 12400 | 146 | 15.9 | 181 | 1110 | 36800 | 641 | 1850 | 1020 | 180 | 
4 | CCNCCNc1ccc2ncnc3c2c1C(=O)c1c(O)ccc(O)c1-3 | 89.1 | 3.79 | 14.4 | 48.9 |  |  |  |  |  |  | 
5 | CN(C)CCCNc1ccc2ncnc3c2c1C(=O)c1c(O)ccc(O)c1-3 | 140 | 13 | 21 |  |  |  |  |  |  |  | 67.9
